The test system of data set [1] is L1210. Kind of data set: Carcinostatic activity against mouse L1210 cells allografted in mouse assessed as increase in survival at 100 mg/kg relative to control. The format is functional.
The species entered for the next data set is Mus musculus. The experiment in a line: Toxicity in mouse allografted with mouse L1210 cells. The format is organism-based.
Data set [2] deals with L1210. Kind of data set: Carcinostatic activity against mouse L1210 cells allografted in mouse assessed as increase in survival at 50 mg/kg relative to control. The format is functional.
In data set [3] the test system is L1210. The experiment in a line: Carcinostatic activity against mouse L1210 cells allografted in mouse assessed as increase in life span at 100 mg/kg relative to control. Type of data set: functional. The gist of the method: (§1)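 Mice bearing L1210 lymphoid leukemia, tested externally. Read-out is percent increased life span (ILS) of treated versus control animals at the dose shown in mg/kg.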

In data set [4] the test system is Staphylococcus aureus. The experiment in a line: Bacteriostatic activity against Staphylococcus aureus 209. The format is functional.
Data set [5] concerns Staphylococcus aureus. Kind of data set: Bacteriostatic activity against Staphylococcus aureus 209 cultured in nutrient broth. The format is functional, organism-based. The gist of the method:
(§2)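 Bacteria grown in nutrient broth with the compound. Read-out is inhibition of growth, with total inhibition scored. Gram-negative (K. pneumoniae) and Gram-positive strains were tested.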

Data set [6] concerns L1210. Kind of data set: Carcinostatic activity against mouse L1210 cells allografted in mouse assessed as increase in life span at 500 mg/kg relative to control. Type of data set: functional. In short, it runs like this: as §1
Another data set deals with Klebsiella pneumoniae. The experiment in a line: Bacteriostatic activity against Klebsiella pneumoniae. Type of data set: functional, organism-based. The gist of the method:
as §2

Calls of active or inactive are those of the source. The rule behind the calls is not given here.

Broadly, the T/C is the ratio of treated to control. Regarding `C[As](C)SCC[C@H](NC(=O)[C@@H](N)CCS[As](C)C)C(=O)O`, the T/C with L1210 [1] is recorded as 144%. Also, the Activity in the data set listed under Mus musculus is above 200 mg/kg.

Turning to `C[As](C)SCC[C@@H](CCCCC(=O)O)S[As](C)C`, the T/C in the data set on L1210 [2] came out at 128%. Besides, the Activity in the data set listed under Mus musculus stood at 100 mg/kg; with L1210 [3], 33%.

For `C[As](C)SCC(N)C(=O)O` (racemic), the T/C with L1210 [2] is given as 110%. Moreover, in the data set filed under Mus musculus, the Activity is 200 mg/kg. The “inhibition zone (IZ)” value with Staphylococcus aureus [4] worked out at 15 mm. The “growth inhibition (GI)” value in the data set on Staphylococcus aureus [5] was “Active”.

Turning to `C[As](C)SC[C@H](NC(=O)CC[C@H](N)C(=O)O)C(=O)NCC(=O)O` [DARINAPARSIN], in the data set on L1210 [1], the T/C is listed as 164%. For the same molecule, the Activity amounted to 400 mg/kg in the data set filed under Mus musculus and 33% in the data set with L1210 [6]. Besides, in the data set with Staphylococcus aureus [4], the “inhibition zone (IZ)” value worked out at 20 mm. In the data set with Staphylococcus aureus [5], the “growth inhibition (GI)” value was “Active”. For the same molecule, in the data set with Klebsiella pneumoniae, the result was Active.

Source of the values: ChEMBL document CHEMBL3243964, “Biomolecules bearing the S- or SeAsMe2 function: amino acid and steroid derivatives” (J Med Chem, 1979).
